ChEMBL document CHEMBL2311380, “The first total synthesis and biological evaluation of marine natural products ma'edamines A and B” (Bioorg Med Chem Lett, 2013)
pIC50: −log10 of the molar value. Calls of active or inactive are those of the source. The calls are words filed in the database; no cut-off is given here.

Columns and labels:
THP-1 = assay: Cytotoxicity against human acute monocytic leukemia cell line THP1 assessed as inhibition of cell viability measured after 24 hrs by MTT assay; format: functional, cell-based; details: THP-1, 24 h
Outline: (§1)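 Exponentially growing cells exposed to compound, then allowed to proliferate for two to three population doubling times; surviving cells quantified by MTT reduction by mitochondrial dehydrogenase to formazan, dissolved in DMSO and read at 570 nm.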

A549 [1] = assay: Cytotoxicity against human lung adenocarcinoma cell line A549 assessed as inhibition of cell viability measured after 24 hrs by MTT assay; format: functional, cell-based; details: A549, 24 h; outline: as §1
MCF7 [2] = assay: Cytotoxicity against human breast cancer cell line MCF7 assessed as cell survival measured after 24 hrs by MTT assay relative to control; format: functional
Outline: (§2)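 Cells in exponential growth exposed to compound, then left to proliferate for two to three population doubling times so viable, proliferating cells are told apart from non-proliferating ones. Surviving cells estimated by MTT reduction to formazan by mitochondrial dehydrogenase; formazan dissolved in DMSO and read at 570 nm.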

COLO 205 [3] = assay: Cytotoxicity against human colon cancer line COLO205 assessed as inhibition of cell viability measured after 24 hrs by MTT assay; format: functional, cell-based; details: COLO 205, 24 h; outline: as §1
MCF7 [4] = assay: Induction of apoptosis in human MCF7 cells assessed as DNA laddering at IC50 concentration measured after 24 hrs by DNA laddering assay relative to control; format: functional, cell-based
Outline: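 DNA from treated and untreated cells run on a gel and examined for fragmentation (laddering).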

MCF7 [5] = assay: Cytotoxicity against human breast cancer cell line MCF7 assessed as inhibition of cell viability […] by MTT assay; format: functional, cell-based
HepG2 = assay: Cytotoxicity against human liver hepatocellular carcinoma cell line HepG2 assessed as inhibition of cell viability measured after 24 hrs by MTT assay; format: functional, cell-based; details: HepG2, 24 h; outline: as §1
MCF7 [6] = assay: Induction of apoptosis in human MCF7 cells assessed as double-strand DNA break at IC50 concentration measured after 24 hrs by comet assay relative to control; format: functional, cell-based
Outline: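 Treated cells embedded in low melting agarose on a microscope slide, lysed at alkaline pH, electrophoresed at high pH, then examined for comet tails as a sign of double-strand DNA breaks, with untreated cells as control.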

B16-F10 = assay: Cytotoxicity against mouse melanoma cell line B16F10 assessed as inhibition of cell viability measured after 24 hrs by MTT assay; format: functional, cell-based; details: B16-F10, 24 h; outline: as §1
A549 [7] = assay: Cytotoxicity against human […] assessed as cell death measured at 10 ug/mL after 24 hrs by MTT assay; format: functional; outline: as §2
A549 [8] = assay: Cytotoxicity against human […] assessed as cell death measured at 7 ug/mL after 24 hrs by MTT assay; format: functional; outline: as §2
MCF7 [9] = assay: Cytotoxicity against human colon cancer line MCF7 assessed as cell death measured at 10 ug/mL after 24 hrs by MTT assay; format: functional; outline: as §2
A549 [10] = assay: Cytotoxicity against human […] assessed as cell death measured at 2 ug/mL after 24 hrs by MTT assay; format: functional; outline: as §2
COLO 205 [11] = assay: Cytotoxicity against human colon cancer line COLO205 assessed as cell death measured at 7 ug/mL after 24 hrs by MTT assay; format: functional; outline: as §2
A549 [12] = assay: Cytotoxicity against human […] assessed as cell death measured at 1 ug/mL after 24 hrs by MTT assay; format: functional; outline: as §2
COLO 205 [13] = assay: Cytotoxicity against human colon cancer line COLO205 assessed as cell death measured at 2 ug/mL after 24 hrs by MTT assay; format: functional; outline: as §2
MCF7 [14] = assay: Cytotoxicity against human colon cancer line MCF7 assessed as cell death measured at 7 ug/mL after 24 hrs by MTT assay; format: functional; outline: as §2
A549 [15] = assay: Cytotoxicity against human […] assessed as cell death measured at 5 ug/mL after 24 hrs by MTT assay; format: functional; outline: as §2
MCF7 [16] = assay: Cytotoxicity against human colon cancer line MCF7 assessed as cell death measured at 1 ug/mL after 24 hrs by MTT assay; format: functional; outline: as §2
COLO 205 [17] = assay: Cytotoxicity against human colon cancer line COLO205 assessed as cell death measured at 5 ug/mL after 24 hrs by MTT assay; format: functional; outline: as §2
COLO 205 [18] = assay: Cytotoxicity against human colon cancer line COLO205 assessed as cell death measured at 1 ug/mL after 24 hrs by MTT assay; format: functional; outline: as §2
MCF7 [19] = assay: Cytotoxicity against human colon cancer line MCF7 assessed as cell death measured at 5 ug/mL after 24 hrs by MTT assay; format: functional; outline: as §2
MCF7 [20] = assay: Cytotoxicity against human colon cancer line MCF7 assessed as cell death measured at 2 ug/mL after 24 hrs by MTT assay; format: functional; outline: as §2
COLO 205 [21] = assay: Cytotoxicity against human colon cancer line COLO205 assessed as cell death measured at 10 ug/mL after 24 hrs by MTT assay; format: functional; outline: as §2

CNCCCOc1c(Br)cc(-c2cnc(Cl)c(Cc3ccc(OC)c(Br)c3)n2)cc1Br
pIC50 (THP-1): 3.88 | pIC50 (A549 [1]): 4.60

COc1ccc(Cc2nc(-c3cc(Br)c(OCCCN(C)C)c(Br)c3)c[nH]c2=O)cc1Br [Ma'edamine A]
pIC50 (THP-1): 4.34 | Survival (MCF7 [2]): 47.7% | pIC50 (COLO 205 [3]): 5.10 | pIC50 (A549 [1]): 4.91 | Activity (MCF7 [4]): Active | pIC50 (MCF7 [5]): 5.16 | pIC50 (HepG2): 4.53 | Activity (MCF7 [6]): Active | pIC50 (B16-F10): 4.78

COc1ccc(Cc2nc(-c3cc(Br)c(OCCCN(C)C)c(Br)c3)cnc2Cl)cc1Br
pIC50 (THP-1): 4.06 | pIC50 (A549 [1]): 4.84

CNCCCOc1c(Br)cc(-c2c[nH]c(=O)c(Cc3ccc(OC)c(Br)c3)n2)cc1Br [Ma'edamine B]
pIC50 (THP-1): 4.04 | Survival (MCF7 [2]): 49.256% | pIC50 (COLO 205 [3]): 4.99 | pIC50 (A549 [1]): 4.81 | Activity (MCF7 [4]): Active | pIC50 (MCF7 [5]): 4.96 | pIC50 (HepG2): 4.37 | Activity (MCF7 [6]): Active | pIC50 (B16-F10): 4.27

COc1ccc(Cc2nc(-c3cc(Br)c(O)c(Br)c3)cnc2Cl)cc1Br
pIC50 (THP-1): 3.97 | pIC50 (A549 [1]): 4.39

COc1cc([C@@H]2c3cc4c(cc3[C@@H](O[C@@H]3O[C@@H]5CO[C@@H](C)O[C@H]5[C@H](O)[C@H]3O)[C@H]3COC(=O)[C@H]23)OCO4)cc(OC)c1O [ETOPOSIDE]
Activity (A549 [7]): 100% | pIC50 (COLO 205 [3]): 5.28 | Activity (A549 [8]): 100% | Activity (MCF7 [9]): 51% | Activity (A549 [10]): 93.4% | pIC50 (MCF7 [5]): 4.79 | Activity (COLO 205 [11]): 100% | Activity (A549 [12]): 47.9% | Activity (COLO 205 [13]): 39.2% | Activity (MCF7 [14]): 33.7% | Activity (A549 [15]): 100% | Activity (MCF7 [16]): 4.3% | Activity (COLO 205 [17]): 78.7% | Activity (COLO 205 [18]): 17.8% | Activity (MCF7 [19]): 23.9% | Activity (MCF7 [20]): 8.9% | Activity (COLO 205 [21]): 100%

COc1ccc(Cc2nc(-c3cc(Br)c(O)c(Br)c3)c[nH]c2=O)cc1Br
pIC50 (THP-1): 3.90 | pIC50 (A549 [1]): 4.28
